Measurements taken from ChEMBL document CHEMBL4130342, “New semi-synthetic analogs of oleuropein show improved anticancer activity in vitro and in vivo” (Eur J Med Chem, 2017).

Tests used:
Mus musculus [1] = assay: In vivo induction of tumor-reactive immune response in C57BL/6 mouse allografted with mouse B16-F1 cells assessed as splenocyte-mediated mouse WEHI 164 cell lysis at 600 ug, ip administered every other day up to day 29 measured on day 29 post last dose by flow cytometric method (reference value: 1.2 to 1.6); type: functional
Procedure, shortened: (§1)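 Male C57BL/6 mice (6-8 wk) were injected sc in the right flank with 10⁵ B16.F1 cells in PBS on day 0. From day 11, when tumors were palpable, they received ip doses in 200 µL PBS every other day (8 doses; 5 mice/group). On day 29, splenocytes were co-cultured unstimulated with targets at E:T 100:1 for 6 h at 37°C. CD107a/b MFI was read by flow cytometry, 2 mice/group tested individually.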

B16-F1 [2] = assay: Induction of apoptosis in mouse B16-F1 cells assessed as late apoptotic cells at 283.90 uM after 72 hrs by propidium iodide staining-based flow cytometric method (reference value: 1.4%); type: functional
PBMC [3] = assay: Induction of apoptosis in human PBMC assessed as late apoptotic cells at 500 ug/ml after 24 hrs by propidium iodide staining-based flow cytometric method (reference value: 0.6%); type: cell-based
PBMC [4] = assay: Induction of apoptosis in human PBMC assessed as late apoptotic cells at 150 ug/ml after 24 hrs by propidium iodide staining-based flow cytometric method (reference value: 0.6%); type: cell-based
Mus musculus [5] = assay: In vivo induction of tumor-reactive immune response in C57BL/6 mouse allografted with mouse B16-F1 cells assessed as splenocyte-mediated syngeneic mouse B16-F1 cell lysis at 600 ug, ip administered every other day up to day 29 measured on day 29 post last dose by flow cytometric method (reference value: 3.3 to 3.9); type: functional; procedure, shortened: as §1
PBMC [6] = assay: Induction of apoptosis in human PBMC assessed as early apoptotic cells at 400 ug/ml after 24 hrs by propidium iodide staining-based flow cytometric method (reference value: 0.1%); type: cell-based
PBMC [7] = assay: Induction of apoptosis in human PBMC assessed as late apoptotic cells at 400 ug/ml after 24 hrs by propidium iodide staining-based flow cytometric method (reference value: 0.6%); type: cell-based
B16-F1 [8] = assay: Induction of apoptosis in mouse B16-F1 cells assessed as early apoptotic cells at 283.90 uM after 72 hrs by propidium iodide staining-based flow cytometric method (reference value: 0.4%); type: functional
B16-F1 [9] = assay: Induction of apoptosis in mouse B16-F1 cells assessed as early apoptotic cells at 283.90 uM after 24 hrs by propidium iodide staining-based flow cytometric method (reference value: 0.5%); type: functional
PBMC [10] = assay: Induction of apoptosis in human PBMC assessed as late apoptotic cells at 300 ug/ml after 24 hrs by propidium iodide staining-based flow cytometric method (reference value: 0.6%); type: cell-based
B16-F1 [11] = assay: Induction of apoptosis in mouse B16-F1 cells assessed as late apoptotic cells at 283.90 uM after 24 hrs by propidium iodide staining-based flow cytometric method (reference value: 0.9%); type: functional
Mus musculus [12] = assay: In vivo induction of tumor-reactive immune response in C57BL/6 mouse allografted with mouse B16-F1 cells assessed as splenocyte-mediated syngeneic mouse B16-F1 cell lysis at 300 ug, ip administered every other day up to day 29 measured on day 29 post last dose by flow cytometric method (reference value: 3.3 to 3.9); type: functional; procedure, shortened: as §1
B16-F1 [13] = assay: Antitumor activity against mouse B16-F1 cells allografted in C57BL/6 mouse assessed as tumor volume at 300 ug, ip administered every other day up to day 29 measured on day 29 post last dose (reference value: 2.83 cm'3); type: functional
Procedure, shortened: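 Male C57BL/6 mice, 6-8 weeks old, received 10^5 B16.F1 cells sc in the right flank on day 0. From day 11 (palpable tumors), 5 mice/group were randomized and given ip doses in 200 µL PBS every other day, 8 doses in total, up to day 29. Control group received PBS. Tumors were measured by caliper every two days; volume = 1/2(length × width²).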

B16-F1 [14] = assay: Induction of apoptosis in mouse B16-F1 cells assessed as necrotic cells at 283.90 uM after 72 hrs by propidium iodide staining-based flow cytometric method (reference value: 2.5%); type: functional
MCF7 = assay: Antiproliferative activity against human MCF7 cells after 72 hrs by MTT reduction assay; type: functional, cell-based; conditions: MCF7, 72 h
Procedure, shortened: (§2)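 MTT reduction assay; adherent lines left to adhere overnight, suspension lines (HL-60, K562) seeded on the day. […] Incubation was 72 h at 37°C, with MTT added for the last 4 h. OD read at 545 nm (reference 690 nm). IC50 from 100(A0-A)/A0=50; means ± SD of 3 independent experiments.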

SK-BR-3 = assay: Antiproliferative activity against human SKBR3 cells after 72 hrs by MTT reduction assay; type: functional, cell-based; conditions: SK-BR-3, 72 h; procedure, shortened: as §2
Mus musculus [15] = assay: Toxicity in C57BL/6 mouse allografted with mouse B16-F1 cells assessed as effect on mouse survival at 600 ug, ip administered every other day up to day 29; type: organism-based; conditions: in vivo
Procedure, shortened: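 Male C57BL/6 mice (6-8 wk) were injected sc with 10⁵ B16.F1 cells on day 0. From day 11 they received ip doses in 200 µL PBS every other day, 8 doses in total, with PBS controls. Tumors were caliper-measured every two days and the animals monitored to day 29 for signs of toxicity. Groups of 5.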

PBMC [16] = assay: Induction of apoptosis in human PBMC assessed as necrotic cells at 500 ug/ml after 24 hrs by propidium iodide staining-based flow cytometric method (reference value: 1%); type: cell-based
PBMC [17] = assay: Induction of apoptosis in human PBMC assessed as necrotic cells at 300 ug/ml after 24 hrs by propidium iodide staining-based flow cytometric method (reference value: 1%); type: cell-based
PBMC [18] = assay: Induction of apoptosis in human PBMC assessed as necrotic cells at 150 ug/ml after 24 hrs by propidium iodide staining-based flow cytometric method (reference value: 1%); type: cell-based
PBMC [19] = assay: Induction of apoptosis in human PBMC assessed as early apoptotic cells at 300 ug/ml after 24 hrs by propidium iodide staining-based flow cytometric method (reference value: 0.1%); type: cell-based
B16-F1 [20] = assay: Induction of apoptosis in mouse B16-F1 cells assessed as late apoptotic cells at 283.90 uM after 48 hrs by propidium iodide staining-based flow cytometric method (reference value: 0.5%); type: functional
HCT-116 = assay: Antiproliferative activity against human HCT116 cells after 72 hrs by MTT reduction assay; type: functional, cell-based; conditions: HCT-116, 72 h
Procedure, shortened: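 MTT reduction assay; adherent lines left to adhere overnight, suspension lines (HL-60, K562) seeded on the day. Incubation was 72 h at 37°C, with MTT added for the last 4 h.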

PBMC [21] = assay: Induction of apoptosis in human PBMC assessed as necrotic cells at 400 ug/ml after 24 hrs by propidium iodide staining-based flow cytometric method (reference value: 1%); type: cell-based
B16-F1 [22] = assay: Antiproliferative activity against mouse B16-F1 cells after 72 hrs by MTT reduction assay; type: functional, cell-based; conditions: B16-F1, 72 h; procedure, shortened: as §2
PBMC [23] = assay: Induction of apoptosis in human PBMC assessed as early apoptotic cells at 600 ug/ml after 24 hrs by propidium iodide staining-based flow cytometric method (reference value: 0.1%); type: cell-based

C/C=C1/[C@H](O[C@@H]2O[C@H](CO)[C@@H](O)[C@H](O)[C@H]2O)OC=C(C(=O)OC)[C@H]1CC(=O)OCCc1ccc(O)c(O)c1 [OLEUROPEIN]
Flu intensity (Mus musculus [1]): 2.5 - 2.7
Activity (B16-F1 [2]): 15.5%
Activity (PBMC [3]): 6.3%
Activity (PBMC [4]): 1.5%
Flu intensity (Mus musculus [5]): 6.6 - 7.5
Activity (PBMC [6]): 1.6%
Activity (PBMC [7]): 3%
Activity (B16-F1 [8]): 22.5%
Activity (B16-F1 [9]): 9.3%
Activity (PBMC [10]): 1.9%
Activity (B16-F1 [11]): 6.9%
Flu intensity (Mus musculus [12]): 3.2 - 3.9
Activity (B16-F1 [13]): 2.41 cm3
Activity (B16-F1 [14]): 21.8%
IC50 (MCF7): 162 to 170 µM
IC50 (SK-BR-3): 160 µM
Activity (Mus musculus [15]): Non-Toxic
Activity (PBMC [16]): 10.3%
Activity (PBMC [17]): 3.9%
Activity (PBMC [18]): 2.5%
Activity (PBMC [19]): 1.2%
Activity (B16-F1 [20]): 9.8%
IC50 (HCT-116): 182 to 185 µM
Activity (PBMC [21]): 4.3%
IC50 (B16-F1 [22]): 284 µM
Activity (PBMC [23]): 6.5%
